# M4 antag: human M4 muscarinic receptor antagonists, primary screen, CHO cells, Fluo-8 calcium fluorescence; hit rate 0.73% among 360,000; Muscarinic acetylcholine receptor M4 (Homo sapiens), P08173; CHO-hM4 cells, ACh EC80; AID 624125, 2012; inhibition, % at 3 µM;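 active = inhibition above its plate's cutoff, the mean inhibition of sample wells plus 3 SD, cut at about 27% in these data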;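 note: 0% = acetylcholine EC80 with DMSO and 100% = DMSO without agonist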
# Target sequence (P08173 whole entry, looked up): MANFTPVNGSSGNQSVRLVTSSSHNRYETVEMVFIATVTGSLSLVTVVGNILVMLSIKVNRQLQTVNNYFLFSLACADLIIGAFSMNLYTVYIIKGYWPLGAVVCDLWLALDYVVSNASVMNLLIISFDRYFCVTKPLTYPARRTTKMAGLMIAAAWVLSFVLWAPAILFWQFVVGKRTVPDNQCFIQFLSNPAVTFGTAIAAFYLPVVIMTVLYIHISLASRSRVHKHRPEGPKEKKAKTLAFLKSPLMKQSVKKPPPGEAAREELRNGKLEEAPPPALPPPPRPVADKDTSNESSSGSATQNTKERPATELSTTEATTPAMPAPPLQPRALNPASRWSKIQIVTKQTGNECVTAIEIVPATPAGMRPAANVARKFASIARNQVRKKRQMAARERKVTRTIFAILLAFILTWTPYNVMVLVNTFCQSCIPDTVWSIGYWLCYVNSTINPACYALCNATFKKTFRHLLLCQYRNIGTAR
# CHRM4 PAM: human M4 muscarinic receptor positive allosteric modulators, primary screen, CHO-K1 cells, Fluo-8 calcium fluorescence; Muscarinic acetylcholine receptor M4 (Homo sapiens), P08173; CHO-K1 hM4/Gqi5, ACh EC20; 0% = ACh EC20, 100% = maximal ACh; activation, % at 3 µM; hit rate 0.4% among 360,000; AID 624126, 2012;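 active = activation above its plate's cutoff, the mean activation of sample wells plus 3 SD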
# M5 antag: human M5 muscarinic receptor antagonists, primary screen, CHO cells, Fluo-8 calcium fluorescence | Muscarinic acetylcholine receptor M5 (Homo sapiens), P08912 | CHO-hM5 cells, ACh EC80 | inhibition, % at 3 µM | hit rate 0.59% among 360,000;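 active = inhibition above a per-plate cutoff, the mean of that plate's test compounds plus 3 SD, cut at about 27% in these data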;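 note: 0% = acetylcholine EC80 with DMSO and 100% = DMSO without agonist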
# CHRM5 agonist: human M5 muscarinic receptor agonists, primary screen, CHO-K1 cells, Fluo-8 calcium fluorescence. activation, % at 3 µM. hit rate 0.19% among 360,000. CHO-K1 hM5 cells; 0% DMSO wells, 100% maximal acetylcholine response. Muscarinic acetylcholine receptor M5 (Homo sapiens), P08912;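 active = activation above the run's mean over test compounds plus 3 SD, cut at about 23% in these data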;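 note: signal is peak over basal fluorescence ratio across the kinetic read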
# M4 ag: human M4 muscarinic receptor agonists, primary screen, CHO-K1 cells, Fluo-8 calcium fluorescence. CHO-K1 hM4/Gqi5; vehicle 0%, full acetylcholine response 100%. activation, % at 3 µM. hit rate 0.14% among 360,000. AID 624127, 2012;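 active = activation above the run mean over all test wells plus 3 SD, cut at about 32% in these data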;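 note: peak over basal fluorescence ratio per well then scaled between controls; 0% = DMSO wells and 100% = acetylcholine at EC100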
# M5 PAM: human M5 muscarinic receptor positive allosteric modulators, primary screen, CHO-K1 cells, Fluo-8 calcium fluorescence. hit rate 0.3% among 360,000. AID 624038, 2012. CHO-K1 hM5, ACh EC20 PAM; 0% = ACh EC20, 100% = ACh EC100. activation, % at 3 µM;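 active = activation above the run cutoff, the mean activation of all test compounds plus 3 SD, cut at about 18% in these data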
#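 System – CHO-K1 hM5 cells · Compound – 3 µM, single dose · Incubation – compound preincubation 140 s before EC20 acetylcholine addition · Technique – Fluo-8 calcium fluorescence · Measure – Max/basal fluorescence ratio as % of EC20–EC100 ACh window · Benchmarks – low control EC20 acetylcholine (0%), high control EC100 acetylcholine (100%) · Replication – singlicate, one well per test compound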
# * marks the source's active call; other numbers are inactive results. A selection: hits, their analogues and other compounds. The true share with any hit is near 1.9%.
SMILES,M4 antag,CHRM4 PAM,M5 antag,CHRM5 agonist,M4 ag,M5 PAM
Cc1ccccc1C(=O)N1CCC(C(=O)N(CC(C)C)c2c(N)n(Cc3ccccc3)c(=O)[nH]c2=O)CC1,-11,10,1,5,2,1
Cc1nnc(SCc2nnc(-c3cccs3)o2)n1Cc1ccccc1,0,1,7,-1,2,-2
CC1CCN(CCCCOc2ccc(Cl)cc2)CC1,24,-16,8,-6,2,-9
COc1ccc(-c2csc(N(CCCN(C)C)C(=O)c3ccccc3C)n2)cc1,6,-11,9,-6,16,-3
CN(CC(=O)Nc1cccc(F)c1)C(=O)CCCN1C(=O)c2cccc3cccc(c23)C1=O,-7,4,7,-3,5,-8
Cc1nc2ccccc2nc(C)c1=NOCc1cccc(F)c1,-4,0,10,0,1,5
O=C(Nc1cccc(C(=O)O)c1)/C(=C/c1ccc2c(c1)OCO2)NC(=O)c1cccc(Br)c1,-2,2,28*,0,2,-13
COc1ccc(C(=O)Nc2cc(OC)c(Cl)cc2OC)cc1,0,0,17,-6,0,-2
COc1ccc(-c2[nH]ncc2CNCCc2ncccc2C)cc1F,3,-6,1,-2,0,7
CCN1C[C@@H]2[C@@H]3C(=O)N(Cc4ccccc4)C(=O)[C@@H]3[C@](C)(C1=O)N2C(=O)c1ccc(C(F)(F)F)cc1,-7,3,-4,3,2,-1
C[C@@H]1CN([C@H](C)CO)C(=O)CCCn2nncc2CO[C@H]1CN(C)C(=O)Nc1cccc2ccccc12,-1,2,2,1,1,1
COc1ccccc1C(=O)NCCN1CCCC1,-10,3,-3,3,1,-1
c1cnc2c(C3NCCc4c3[nH]c3ccccc43)cccc2c1 (stereo not drawn),38*,-14,8,2,3,-8
C[C@@H]1CC[C@H](O)/C=C/C(=O)O[C@H](C)CC[C@H](O)/C=C/C(=O)O1,-4,0,5,37*,1,-10
CC1=C/C(=N\OS(=O)(=O)c2ccccc2)C(C)=CC1=O,70*,-16,66*,44*,18,-26
CS(=O)(=O)N(CC(=O)N1CCCCCC1)c1cccc([N+](=O)[O-])c1,-6,-4,-9,-2,1,18*
Cc1onc(-c2ccccc2Cl)c1C(=O)N(C)CC(=O)Nc1ccc(F)c(F)c1F,1,2,0,-2,2,3
CC[C@]12c3[nH]c4cc(CCC(=O)N(C)C)ccc4c3CCN1C(=O)[C@@H](CC(=O)NC(C)(C)C)C[C@@H]2C(=O)N1CCN(C(=O)C2CC2)CC1,-7,4,-12,0,0,8
COC(c1ccccc1)c1nnc(CCC(=O)N2CCCCCCC2)o1 (stereo not drawn),-18,18*,5,0,3,2
c1ccc(C2(CN3CCNC[C@H]3Cc3cccc4ccccc34)CC2)cc1,10,29*,9,-3,6,7
Cc1cccc(Cc2nc3ccccc3[nH]2)c1,4,0,18,-2,1,-4
Fc1ccccc1-c1nc(NCC2CC2)nc2ccsc12,10,-4,3,-3,-2,-6
CC(=O)N1CCN=C1SCc1c(F)cccc1Cl,-13,20*,0,3,2,2
COc1ccc(C(=O)C2CCCN(C(=O)Cn3nc(C)cc3C)C2)cc1F (stereo not drawn),29*,12,5,2,2,-4
OC(c1cccc(Cl)c1)c1ncc(-c2ccc(C(F)(F)F)cc2)[nH]1 (stereo not drawn),-3,-1,1,0,3,-1

# Screens deposited in PubChem by The Scripps Research Institute Molecular Screening Center.
